Measurements of several laboratories.
Mode: inhibitor
MET: Hepatocyte growth factor receptor (MET, Homo sapiens, UniProt P08581)

The inhibition of CC/C(=N\NC(=O)NCc1cccc(O)c1)c1ccc(O)c(C)c1O is reported as -0.2% (Hepatocyte growth factor receptor (MET, Homo sapiens, UniProt P08581, M1250T); enzyme activity; 0.1 µM).
For CNc1cc(Oc2cc(C(=O)Nc3cc(N4CCN(C)CC4)cc(C(F)(F)F)c3)ccc2C)ncn1, the inhibition was -18.4% (MET; target engagement in cells, chemoproteomics; Huh-7; 1 µM).
COc1cc2ncnc(Nc3ccc(Oc4ccccc4)cc3C)c2cc1OC gave an inhibition of -1% (MET; enzyme activity; 1 µM).
For CCCS(=O)(=O)Nc1ccc(F)c(C(=O)c2c[nH]c3ncc(-c4ccc(Cl)cc4)cc23)c1F, the inhibition was < 20% (MET; enzyme activity; 1 µM).
CNc1cccc2cc(C(=O)Nc3ccc(C(=O)O)cc3)c(=O)[nH]c12 has an inhibition of 1.4% (MET; enzyme activity; 10 µM).
With CNC(=O)c1cc(Oc2ccc(NC(=O)Nc3ccc(Cl)c(C(F)(F)F)c3)cc2)ccn1 the inhibition was -13% (MET; enzyme activity; 10 µM).
For COc1cc2nccc(Oc3ccc(NC(=O)c4c5n(n(-c6ccc(F)cc6)c4=O)CCCC5)cc3)c2cc1OC, the inhibition was 98% (MET; enzyme activity; 0.1 µM).
CNC(=O)c1cc2c(Oc3ccc(NC(=O)C4(C(=O)Nc5ccc(F)cc5)CC4)cc3)ccnc2cc1OC gave an inhibition of 100% (Hepatocyte growth factor receptor (MET, Homo sapiens, UniProt P08581, Y1230C); enzyme activity, radiometric; 1 µM).
COc1cc2ncnc(Nc3ccc(Oc4ccccc4)c(C)c3C)c2cc1OC gave an inhibition of 8% (MET; enzyme activity; 1 µM).
O=C(CSc1nc2nccnc2c(=O)n1CCc1ccccc1)Nc1nccs1 gave an inhibition of -2% (MET; enzyme activity; 10 µM).
CN(C)C1CCN(CC#Cc2nn(C3CCCC3)c3nc(NCc4ccccc4)ncc23)C1 (centres unmarked) has an inhibition of 72% (MET; enzyme activity, FRET; 10 µM).
